Results: ChEMBL document CHEMBL6134900 (J Med Chem, 2025)
Active and inactive are the calls of the source. The calls are words filed in the database; no cut-off is given here.

What was measured:
[1] = target: T1, Protein cereblon/SWI/SNF-related matrix-associated actin-dependent regulator of chromatin subfamily A member 2 (Homo sapiens, UniProt P51531+Q96SW2); experiment: PROTAC activity at CRBN/SMARCA2 in human NCI-H1792 cells harboring wild type SMARCA4 assessed as reduction in SMARCA2 protein level at 20 nM incubated for 24 hrs by TMT mass spectrometric analysis; type: cell-based
[2] = target: T1, Protein cereblon/SWI/SNF-related matrix-associated actin-dependent regulator of chromatin subfamily A member 2; experiment: PROTAC activity at CRBN/SMARCA2 in human H322 cells harboring SMARCA4 mutant assessed as induction of SMARCA2 degradation at 0.1 uM in presence of MLN4924 by immunoblot analysis; type: cell-based
[3] = In vivo PROTAC activity at CRBN/SMARCA2 in female athymic nude mouse xenografted with human NCI-H2023 cells harboring SMARCA4 mutant assessed as SMARCA2 degradation at 5 mg/kg, po administered once daily via gavage for 19 days by Western blotting analysis relative to control; type: functional; conditions: time 19 day
Outline: (§1)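 Female nude mice aged 6–8 weeks carried subcutaneous flank xenografts in PBS/Matrigel 1:1: H2023 at 10 × 10^6 cells or HCC515 at 5 × 10^6 cells. Randomised below 200 mm3. 5 mg/kg or vehicle given by oral gavage once daily for 19 days in 0.5% methylcellulose with Tween-80 (0.2% for H2023, 1% for HCC515). Tumours collected 24 h after dosing. SMARCA2 measured by Western blot against β-actin, relative to vehicle.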

[4] = In vivo PROTAC activity at CRBN/SMARCA2 in female athymic nude mouse xenografted with human HCC515 cells harboring SMARCA4 mutant assessed as SMARCA2 degradation at 5 mg/kg, po administered once daily via gavage for 19 days by Western blotting analysis relative to control; type: functional; conditions: time 19 day; outline: as §1
[5] = Drug metabolism in mouse liver microsomes assessed as Mono-oxygenation mediated M2 metabolite formation at 10 uM incubated for 60 mins by LC-UV-HRMS analysis; type: ADME, Microsome; conditions: 1 h
Outline: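 Compound at 10 μM incubated with mouse liver microsomes at 37 °C for 60 min. Metabolites detected by LC-UV-HRMS, structures proposed from MS and MS2 data, and each metabolite given as a percentage.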

NCI-H2030 [6] = experiment: Antitumor activity against human NCI-H2030 cells harboring KRAS G12C mutant/SMARCA4 mutant assessed as cell growth inhibition incubated for 7 days by Incucyte S3 analysis; type: functional, cell-based; conditions: time 7.0 day
Outline: (§2)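 H2030 cells plated at 500 per well and grown overnight at 37 °C. Treated with 3-fold dilutions of sotorasib, test agent, or both. Confluency imaged every 4 h for 7 days on IncuCyte S3. Synergy scored as Bliss/Lowe consensus, >10 taken as synergy.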

NCI-H2030 [7] = experiment: Synergistic antitumor activity against human NCI-H2030 cells harboring KRAS G12C mutant/SMARCA4 mutant assessed as cell growth inhibition at 1 uM incubated for 7 days in presence of sotorasib by Incucyte S3 analysis; type: functional, cell-based; conditions: time 7.0 day; outline: as §2

| Compound | Activity [1] | Activity [2] | Activity [3] [%] | Activity [4] [%] | Drug metabolism [5] | Activity (NCI-H2030 [6]) | Activity (NCI-H2030 [7]) |
| --- | --- | --- | --- | --- | --- | --- | --- |
| Nc1nnc(-c2ccccc2O)cc1N1CCN(Cc2ccc(N3CCN(CCOc4cccc5c4C(=O)N(C4CCC(=O)NC4=O)C5=O)CC3)c(F)c2)CC1 (configuration not stated) | Active | inactive | 76 | 96 |  |  |  |
| Nc1nnc(-c2ccccc2O)cc1N1CCN(Cc2ccc(N3CCC(CN4CCN(c5ccc6c(c5)C(=O)N(C5CCC(=O)NC5=O)C6=O)CC4)CC3)c(F)c2)CC1 (configuration not stated) |  |  |  |  | metabolite_detected | Active; Minimal Inhibition Observed | Active; Robust Synergistic Growth Inhibition Observed |
